Experimental data from ChEMBL document CHEMBL1137257, “Synthesis and evaluation of thiazepines as interleukin-1beta converting enzyme (ICE) inhibitors” (Bioorg Med Chem Lett, 2006).

Key:
THP-1 = assay: Inhibition of LPS-induced ILbeta1 release in human THP1 cells; format: functional, cell-based
In short: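 Human monocytic THP-1 cells (2 × 10⁶/ml, RPMI 1640) were preincubated 15 min with or without compound added as DMSO solutions, with test concentrations starting at 1 nM. Cells were then stimulated with LPS for 4 h and centrifuged. Inhibition of IL-1β production was measured.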

Caspase-1 = target: T1, Caspase-1 (Homo sapiens, UniProt P29466); assay: Inhibition of ICE
T1 sequence (P29466 whole entry): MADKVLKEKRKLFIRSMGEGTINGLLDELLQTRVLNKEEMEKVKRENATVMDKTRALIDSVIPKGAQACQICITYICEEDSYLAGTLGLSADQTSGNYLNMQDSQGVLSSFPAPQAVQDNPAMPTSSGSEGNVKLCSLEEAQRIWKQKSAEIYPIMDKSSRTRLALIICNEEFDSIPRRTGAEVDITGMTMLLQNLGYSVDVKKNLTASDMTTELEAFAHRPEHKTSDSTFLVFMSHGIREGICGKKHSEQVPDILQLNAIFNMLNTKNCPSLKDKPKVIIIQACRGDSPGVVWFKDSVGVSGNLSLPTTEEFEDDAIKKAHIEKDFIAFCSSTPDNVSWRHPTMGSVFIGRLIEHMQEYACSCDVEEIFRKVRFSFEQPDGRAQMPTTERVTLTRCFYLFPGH
In short: (§1)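 Isolated enzymes (ICE, caspase-3, caspase-8) were assayed with fluorogenic substrates following the supplier's kit protocol. Cleavage was followed for 30 min at 37 °C by fluorescence (excitation 390 nm, emission 460 nm). IC50 was calculated as [I]/((Vo/Vi) − 1) from the initial velocities with (Vi) and without (Vo) inhibitor.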

Homo sapiens = species on record: Homo sapiens; assay: Selectivity for ICE over Caspase 8
Caspase-8 = Caspase-8 (Homo sapiens, UniProt Q14790); assay: Inhibition of Caspase 8; in short: as §1
Sequence of Caspase-8 (Q14790 217-374 limits assumed): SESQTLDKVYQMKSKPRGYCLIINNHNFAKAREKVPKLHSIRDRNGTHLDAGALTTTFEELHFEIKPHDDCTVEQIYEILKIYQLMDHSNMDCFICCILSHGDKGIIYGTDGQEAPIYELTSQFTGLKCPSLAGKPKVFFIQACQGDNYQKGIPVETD
Sequence of Caspase-8 (Q14790 385-479 limits assumed): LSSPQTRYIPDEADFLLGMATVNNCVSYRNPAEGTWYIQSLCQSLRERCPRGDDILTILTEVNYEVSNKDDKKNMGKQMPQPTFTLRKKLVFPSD

Caspase-3 = target: T2, Caspase-3 (Homo sapiens, UniProt P42574); assay: Inhibition of Caspase 3; in short: as §1
T2 sequence (P42574 whole entry): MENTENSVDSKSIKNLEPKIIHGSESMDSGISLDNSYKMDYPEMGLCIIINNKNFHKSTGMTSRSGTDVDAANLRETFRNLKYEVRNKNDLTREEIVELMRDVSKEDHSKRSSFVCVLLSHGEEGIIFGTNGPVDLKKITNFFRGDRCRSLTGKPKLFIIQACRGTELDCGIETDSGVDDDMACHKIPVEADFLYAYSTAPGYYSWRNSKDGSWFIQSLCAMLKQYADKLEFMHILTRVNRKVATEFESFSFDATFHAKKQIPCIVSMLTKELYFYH

| SMILES | IC50 (THP-1) | IC50 (Caspase-1) | Selectivity ratio (Homo sapiens) | IC50 (Caspase-8) | IC50 (Caspase-3) |
| --- | --- | --- | --- | --- | --- |
| O=C(CN1CCSC[C@H](NC(=O)c2ccc3ccccc3c2)C1=O)N[C@H]1CC(=O)OC1O (some centres undefined) | 480 nM | 30 nM | > 100 | 9400 nM | > 10000 nM |
| O=C(CN1CCS(=O)(=O)C[C@H](NC(=O)c2cc3ccccc3s2)C1=O)N[C@H]1CC(=O)OC1O (some centres undefined) | 1700 nM | 320 nM | > 100 | 8500 nM | > 10000 nM |
| CCO[C@@H]1OC(=O)C[C@@H]1NC(=O)[C@@H]1CCCN2C(=O)CC[C@H](NC(=O)c3nccc4ccccc34)C(=O)N12 [PRALNACASAN] | 190 nM | – | – | – | 1300 nM |
| O=C(CN1CCS(=O)(=O)C[C@H](NC(=O)c2ccc3ccccc3c2)C1=O)N[C@H]1CC(=O)OC1O (some centres undefined) | 1100 nM | 150 nM | > 100 | > 10000 nM | > 10000 nM |
| O=C(CN1CCS(=O)(=O)C[C@H](NC(=O)c2cccc(C(F)(F)F)c2)C1=O)N[C@H]1CC(=O)OC1O (some centres undefined) | 3400 nM | – | > 100 | – | – |
| O=C(CN1CCSC[C@H](NC(=O)c2cc3ccccc3s2)C1=O)N[C@H]1CC(=O)OC1O (some centres undefined) | 640 nM | 80 nM | > 100 | 9500 nM | > 10000 nM |
| O=C(CN1CCS(=O)(=O)C[C@H](NC(=O)c2nccc3ccccc23)C1=O)N[C@H]1CC(=O)OC1O (some centres undefined) | 1400 nM | 130 nM | > 100 | 5000 nM | > 10000 nM |
| O=C(CN1CCSC[C@H](NC(=O)c2nccc3ccccc23)C1=O)N[C@H]1CC(=O)OC1O (some centres undefined) | 730 nM | 70 nM | > 100 | 7000 nM | > 10000 nM |
| O=C(CN1CCS(=O)(=O)C[C@H](NC(=O)c2ccccc2)C1=O)N[C@H]1CC(=O)OC1O (some centres undefined) | 3200 nM | 2300 nM | > 100 | > 10000 nM | > 10000 nM |
| O=C(CN1CCSC[C@H](NC(=O)c2ccccc2)C1=O)N[C@H]1CC(=O)OC1O (some centres undefined) | 1700 nM | 350 nM | > 100 | 5200 nM | > 10000 nM |
| O=C(CN1CCSC[C@H](NC(=O)c2cccc(C(F)(F)F)c2)C1=O)N[C@H]1CC(=O)OC1O (some centres undefined) | 1000 nM | 150 nM | > 100 | > 10000 nM | > 10000 nM |
